Measurements collected from several papers.
Each line is one published result; the experiments were not run side by side.
Target: Cyclin-dependent kinase 8 (CDK8, Homo sapiens, UniProt P49336)

`C[C@H]1CC[C@H](n2c3cnccc3c3cnc(Nc4ccc5c(n4)CCN(C(=O)CO)C5)nc32)CC1` has a remaining binding of 100% (binding, competition with immobilised ligand; 1 µM).
For `Cc1cc(S(=O)(=O)N[C@H]2CC[C@H](CN3CCN(c4ccc(C5CCC(=O)NC5=O)cc4F)CC3)CC2)ccc1Nc1ncc(C(F)(F)F)c(N2CCC[C@](C)(O)C2)n1` (some centres unmarked), the remaining binding was 76% (binding, competition with immobilised ligand; 1 µM).
`C1=C/COCc2cc(ccc2OCCN2CCCC2)Nc2nccc(n2)-c2cccc(c2)COC/1` gave a remaining signal of 75% (cell-free assay; 0.1 µM).
For `CCCCC(=O)Nc1ccc(-c2ccc3ncn(CCC)c(=O)c3c2)cn1`, the remaining binding was 83% (binding, competition with immobilised ligand; 0.5 µM).
For `CO[C@@H]1[C@H](N(C)C(=O)c2ccccc2)C[C@H]2O[C@]1(C)n1c3ccccc3c3c4c(c5c6ccccc6n2c5c31)C(=O)NC4`, the inhibition was 5% (enzyme activity, inhibitor; 1 µM).
`Cc1ccc(NC(=O)c2ccnc(C(F)(F)F)c2)cc1-c1cc(OCCO)nc(N2CCOCC2)c1` has a remaining binding of 100% (binding, competition with immobilised ligand; 1 µM).
With `C[C@]1(O)CCCN(c2nc(Nc3ccc(S(=O)(=O)N[C@H]4CC[C@H](CN5CCN(c6ccc(C7CCC(=O)NC7=O)cc6F)CC5)CC4)cc3Cl)ncc2C(F)(F)F)C1` (some centres unmarked) the remaining binding was 80% (binding, competition with immobilised ligand; 1 µM).
With `CC#CC(=O)N1CCC[C@H]1c1nc(-c2ccc(C(=O)Nc3ccccn3)cc2)c2c(N)nccn12` the inhibition was 5% (enzyme activity, inhibitor; 1 µM).
